Legend:
Histamine H2 receptor = Histamine H2 receptor (Cavia porcellus, UniProt P47747); experiment: Functional H2 receptor antagonistic activity in vitro assay on the isolated spontaneously beating guinea-pig right atrium; assay type: tissue-based, Cardiac atrium; details: read-out: pA2 (converted)
Outline: (§1)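 Isolated guinea-pig tissues, spontaneously beating right atrium for H2 and ileum for H1, tested by standard methods. At least triplicate; values are means.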

Histamine H1 receptor = Histamine H1 receptor (Cavia porcellus, UniProt P31389); experiment: Functional Histamine H1 receptor antagonistic activity in vitro assay on guinea pig ileum; assay type: tissue-based; details: read-out: pA2 (converted); outline: as §1
Chain of Histamine H1 receptor (P31389 whole entry): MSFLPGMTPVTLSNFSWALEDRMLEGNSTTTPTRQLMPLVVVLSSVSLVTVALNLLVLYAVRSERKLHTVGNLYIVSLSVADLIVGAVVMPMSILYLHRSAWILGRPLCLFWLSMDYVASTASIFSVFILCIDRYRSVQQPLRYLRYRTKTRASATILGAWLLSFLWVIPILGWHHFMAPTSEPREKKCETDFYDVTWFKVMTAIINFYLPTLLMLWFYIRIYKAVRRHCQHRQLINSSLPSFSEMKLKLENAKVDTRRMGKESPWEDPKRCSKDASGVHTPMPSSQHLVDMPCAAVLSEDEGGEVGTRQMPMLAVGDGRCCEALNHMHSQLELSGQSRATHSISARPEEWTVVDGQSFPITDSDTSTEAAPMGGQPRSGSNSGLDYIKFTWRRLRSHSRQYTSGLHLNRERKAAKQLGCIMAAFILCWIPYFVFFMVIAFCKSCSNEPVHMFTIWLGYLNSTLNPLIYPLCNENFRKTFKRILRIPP

Mus musculus = experiment: Potency after oral administration in vivo in mice; assay type: functional
Histamine H3 receptor [1] = molecular target: T1, Histamine H3 receptor (Rattus norvegicus, UniProt Q9QYN8); experiment: In vitro […] against rat histamine H3 receptor
T1 sequence (Q9QYN8 whole entry): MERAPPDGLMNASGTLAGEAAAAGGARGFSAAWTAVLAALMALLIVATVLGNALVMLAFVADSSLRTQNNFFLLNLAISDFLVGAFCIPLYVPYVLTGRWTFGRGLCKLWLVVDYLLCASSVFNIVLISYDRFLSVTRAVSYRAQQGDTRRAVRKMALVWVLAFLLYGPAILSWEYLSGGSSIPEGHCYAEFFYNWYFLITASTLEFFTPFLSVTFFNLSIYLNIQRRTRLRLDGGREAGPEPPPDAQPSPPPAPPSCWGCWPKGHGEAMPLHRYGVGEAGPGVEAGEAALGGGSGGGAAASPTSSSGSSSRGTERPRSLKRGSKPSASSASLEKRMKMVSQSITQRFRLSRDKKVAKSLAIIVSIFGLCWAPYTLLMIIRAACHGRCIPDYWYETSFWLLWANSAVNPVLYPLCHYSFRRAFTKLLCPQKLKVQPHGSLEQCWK
Outline: (§2)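 Rat cerebral cortex synaptosomes preloaded 30 min at 37 °C with L-[3H]histidine 0.4 μM in modified Krebs–Ringer, washed, then depolarized 2 min with 2 or 30 mM K+. Drugs and 1 μM histamine added 5 min before the stimulus. [3H]histamine measured by scintillation after purification; Ki by Cheng–Prusoff, mean ± SEM of at least three experiments.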

Histamine H3 receptor [2] = molecular target: T1, Histamine H3 receptor; experiment: Functional Histamine H3 receptor antagonistic activity in vitro assay on synaptosomes of rat cerebral cortex; assay type: subcellular, Brain; outline: as §2
Histamine H3 receptor [3] = molecular target: Histamine H3 receptor (Cavia porcellus, UniProt Q9JI35); experiment: Functional Histamine H3 receptor antagonistic activity in vitro assay on guinea pig ileum; assay type: tissue-based; details: read-out: pA2 (converted)
Chain of Histamine H3 receptor (Cavia porcellus, UniProt Q9JI35) (Q9JI35 whole entry): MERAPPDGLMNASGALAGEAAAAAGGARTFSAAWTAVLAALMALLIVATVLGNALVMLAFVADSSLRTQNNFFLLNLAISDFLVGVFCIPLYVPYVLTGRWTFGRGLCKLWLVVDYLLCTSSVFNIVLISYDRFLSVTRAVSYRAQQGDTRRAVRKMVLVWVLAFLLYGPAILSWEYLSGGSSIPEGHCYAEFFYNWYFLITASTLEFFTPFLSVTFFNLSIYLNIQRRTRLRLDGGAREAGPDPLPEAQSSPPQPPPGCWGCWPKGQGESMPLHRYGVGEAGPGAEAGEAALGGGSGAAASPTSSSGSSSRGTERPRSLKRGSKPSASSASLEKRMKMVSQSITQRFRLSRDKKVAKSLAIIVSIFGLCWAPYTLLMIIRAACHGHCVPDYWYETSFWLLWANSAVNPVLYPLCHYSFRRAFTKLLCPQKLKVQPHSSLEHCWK
Outline: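 Guinea-pig ileal longitudinal muscle–myenteric plexus strips at about 7.5 mN in Krebs–Henseleit, 37 °C, 95% O2/5% CO2, mepyramine 1 μM present. Field stimulated at 15 V, 0.5 ms, 0.1 Hz. Cumulative (R)-α-methylhistamine curves (1–1000 nM) recorded before and after antagonist; rightward shift corrected by the shift in daily controls.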

Histamine H3 receptor [4] = molecular target: T2, Histamine H3 receptor (Homo sapiens, UniProt Q9Y5N1); experiment: (§3) Effect on specific [35S]GTP-gamma-S, Binding to HEK293 cell membranes expressing the human Histamine H3 receptor; assay type: functional
T2 sequence (Q9Y5N1 whole entry): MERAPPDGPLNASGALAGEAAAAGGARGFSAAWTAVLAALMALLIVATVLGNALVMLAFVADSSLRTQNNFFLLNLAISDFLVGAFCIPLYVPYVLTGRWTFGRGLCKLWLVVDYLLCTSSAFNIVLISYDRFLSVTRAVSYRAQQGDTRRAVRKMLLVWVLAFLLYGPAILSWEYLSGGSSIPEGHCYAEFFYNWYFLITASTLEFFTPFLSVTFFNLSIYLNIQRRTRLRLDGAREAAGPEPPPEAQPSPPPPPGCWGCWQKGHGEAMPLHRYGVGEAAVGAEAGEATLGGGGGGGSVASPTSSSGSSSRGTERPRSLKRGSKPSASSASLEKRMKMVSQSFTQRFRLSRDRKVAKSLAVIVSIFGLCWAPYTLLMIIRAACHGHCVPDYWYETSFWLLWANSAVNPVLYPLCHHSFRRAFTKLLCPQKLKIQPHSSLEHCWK
Outline: (§4)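 HEK293 cells stably transfected with human H3 receptor (selected with 2 mg/mL G418, maintained in 1 mg/mL). Membranes prepared in Tris/HCl 50 mM pH 7.5; 10–20 μg protein incubated 60 min at 20 °C with 0.1 nM [35S]GTPγS ± drug in Tris 50 mM, NaCl 100 mM, MgCl2 10 mM, GDP 10 μM.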

Histamine H3 receptor [5] = molecular target: T2, Histamine H3 receptor; experiment: as §3; assay type: functional; outline: as §4; remark: listed apart in the source

Chain of Histamine H2 receptor (P47747 whole entry): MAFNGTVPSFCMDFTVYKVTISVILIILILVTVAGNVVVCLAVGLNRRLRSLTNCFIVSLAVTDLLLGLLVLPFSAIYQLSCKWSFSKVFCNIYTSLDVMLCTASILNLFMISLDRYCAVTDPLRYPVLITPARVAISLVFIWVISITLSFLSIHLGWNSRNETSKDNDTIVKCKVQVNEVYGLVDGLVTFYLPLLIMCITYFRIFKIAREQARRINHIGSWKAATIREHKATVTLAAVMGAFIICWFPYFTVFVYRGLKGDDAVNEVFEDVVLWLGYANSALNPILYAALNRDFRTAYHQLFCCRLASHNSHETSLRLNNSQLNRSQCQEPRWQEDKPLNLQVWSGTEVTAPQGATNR

Row | SMILES | Kb (Histamine H2 receptor) [nM] | Kb (Histamine H1 receptor) [nM] | ED50 (Mus musculus) [mg/kg] | Ki (Histamine H3 receptor [1]) [nM] | Ki (Histamine H3 receptor [2]) [nM] | Kb (Histamine H3 receptor [3]) [nM] | EC50 (Histamine H3 receptor [4]) [nM] | Intrinsic activity (Histamine H3 receptor [5])
1 | CCOCCCc1c[nH]cn1.O=C(O)C(=O)O | > 31600 | > 100000 | 0.26 | – | – | – | – | –
2 | CC(C)(C)OCCc1c[nH]cn1.O=C(O)C(=O)O | – | – | > 10 | > 500 | – | – | – | –
3 | COCCCc1c[nH]cn1.O=C(O)C(=O)O | > 31600 | > 100000 | ~10 | 290 | 316 | – | – | –
4 | CCCCCCOCCCc1c[nH]cn1.O=C(O)/C=C\C(=O)O | 10000 | 7940 | > 30 | 14 | 12.6 | 39.8 | 40 | 0.49
5 | C=CCOCCCc1c[nH]cn1.O=C(O)C(=O)O | > 31600 | > 316000 | 0.33 | 200 | 200 | – | 336 | 0.63
6 | N#CCCOCCCc1c[nH]cn1.O=C(O)C(=O)O | – | – | 3.2 | 674 | – | – | – | –
7 | CCCCCCCCOCCCc1c[nH]cn1.O=C(O)/C=C\C(=O)O | 2510 | 15800 | > 10 | – | – | 100 | – | –
8 | O=C(c1ccc(OCCCc2c[nH]cn2)cc1)C1CC1 [CIPROXIFAN] | – | – | 0.14 | – | – | – | – | –
9 | O=C(COCCCc1c[nH]cn1)c1cccc([N+](=O)[O-])c1 | – | – | – | > 500 | – | – | – | –
10 | c1nc(CCCOCCC2CCCCC2)c[nH]1 | – | – | – | 11 | 10 | – | – | –
11 | CCCCCCCOCCCc1c[nH]cn1 | 2000 | > 100000 | – | – | 15.8 | 15.8 | – | –
12 | c1nc(COCC2CC3CCC2C3)c[nH]1 (stereo not given) | – | – | – | ~500 | – | – | – | –
13 | c1ccc(CC(COCCCc2c[nH]cn2)c2ccccc2)cc1 (stereo not given) | – | – | – | 184 | – | – | – | –
14 | S=C(NC1CCCCC1)N1CCC(c2cnc[nH]2)CC1 [THIOPERAMIDE] | – | – | 1 | – | – | – | – | –
15 | c1ccc(C(OCCCc2cnc[nH]2)(c2ccccc2)c2ccccc2)cc1 | – | – | > 10 | > 500 | – | – | – | –
16 | CC(C)(C)OCCCc1c[nH]cn1.O=C(O)/C=C\C(=O)O | > 31600 | > 100000 | 1.3 | 120 | 126 | – | – | –

Row | SMILES | Kb (Histamine H2 receptor) [nM] | Kb (Histamine H1 receptor) [nM] | ED50 (Mus musculus) [mg/kg] | Ki (Histamine H3 receptor [1]) [nM] | Ki (Histamine H3 receptor [2]) [nM] | Kb (Histamine H3 receptor [3]) [nM] | EC50 (Histamine H3 receptor [4]) [nM] | Intrinsic activity (Histamine H3 receptor [5])
17 | O=C(O)/C=C\C(=O)O.c1nc(COCCC2CCCCC2)c[nH]1 | – | – | > 10 | > 500 | – | – | – | –
18 | O=C(COCCCc1c[nH]cn1)c1ccccc1.O=C(O)/C=C\C(=O)O | – | – | > 10 | > 500 | – | – | – | –
19 | c1nc(COCC2CCCCC2)c[nH]1 | – | – | – | > 500 | > 1000 | – | – | –
20 | O=C(CCCOCCCc1c[nH]cn1)c1ccc(F)cc1.O=C(O)C(=O)O | – | – | 0.28 | 14 | – | – | – | –
21 | c1nc(COCCCC2CCCCC2)c[nH]1 | – | – | – | ≥ 500 | – | – | – | –
22 | C=CCCCOCCCc1c[nH]cn1.O=C(O)C(=O)O | – | – | ≥ 10 | 27 | – | – | – | –
23 | CCCOCCCc1c[nH]cn1.O=C(O)C(=O)O | > 31600 | > 31600 | 1.8 | 230 | 251 | – | – | –
24 | CC(=O)CCOCCCc1c[nH]cn1 | – | – | – | 143 | – | – | – | –
25 | O=C(O)/C=C\C(=O)O.c1nc(CCCOCCCC2CCCC2)c[nH]1 | 5010 | 20000 | 0.28 | 7 | 6.31 | 15.8 | – | –
26 | CCCCOCCCc1c[nH]cn1.O=C(O)/C=C\C(=O)O | – | – | > 10 | 56 | – | – | 311 | 0.39
27 | C#CCCCOCCCc1c[nH]cn1 | – | – | – | 38 | 39.8 | 316 | – | –
28 | COCCOCCCc1c[nH]cn1 | – | – | – | ~400 | – | – | – | –
29 | O=C(O)/C=C\C(=O)O.c1nc(CCCOCCCC2CCCCC2)c[nH]1 | 50100 | 7940 | 1 | – | 20 | – | – | –
30 | CCCCCOCCCc1c[nH]cn1.O=C(O)/C=C\C(=O)O | > 31600 | 20000 | > 30 | 33 | 31.6 | 63.1 | 97 | 0.47
31 | C#CCOCCCc1c[nH]cn1.O=C(O)C(=O)O | > 31600 | > 316000 | 0.57 | 190 | 200 | – | 135 | 0.73
32 | c1nc(CCCOCC2CC2)c[nH]1 | – | – | – | 167 | – | – | – | –

— ChEMBL document CHEMBL1148314, “4-(omega-(alkyloxy)alkyl)-1H-imidazole derivatives as histamine H(3) receptor antagonists/agonists” (J Med Chem, 2004)
